Article PMC9996623 (ACS Omega, 2023)

Key:
HIV-1 integrase = HIV-1 integrase (Human immunodeficiency virus type 1 group M subtype B, UniProt P04585); assay: HIV-1 integrase strand transfer; assay type: biochemical; details: for inhibition at 10 µM: read-out: %ST inhibition (percentage inhibition of strand transfer activity of integrase enzyme), 10 μM dose, WT (wild-type) integrase; for fold increase in %ST inhibition compared to 10a: versus 10a
TZM-bl cells = assay: MTT cytotoxicity assay on TZM-bl cells; assay type: cell-based; details: IC50 values at 48 h, 3.125 to 200 μM
How it was run: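 Medium with compound removed; MTT reagent (5 mg/mL) added for 4 h; formazan dissolved in DMSO with shaking; absorbance read at 570 nm against a 630 nm reference. Percent viability plotted versus concentration.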

| Structure (SMILES) | inhibition at 10 µM (HIV-1 integrase) | also measured |
| --- | --- | --- |
| Cn1cc(-c2ccccc2)c2ccc(Cl)nc21 [10a, 6-Chloro-1-methyl-3-phenyl-1H-pyrrolo[2,3-b]pyridine] | 14% |  |
| Cc1ccc(-c2cn(C)c3nc(Cl)ccc23)cc1 [10b, 6-Chloro-1-methyl-3-(p-tolyl)-1H-pyrrolo[2,3-b]pyridine] | 41% | fold increase in %ST inhibition compared to 10a (HIV-1 integrase; 10 μM dose): ~3 fold |
| Cc1cccc(-c2cn(C)c3nc(Cl)ccc23)c1 [10c, 6-Chloro-1-methyl-3-(m-tolyl)-1H-pyrrolo[2,3-b]pyridine] | 19.4% |  |
| COc1ccc(-c2cn(C)c3nc(Cl)ccc23)cc1 [10d, 6-Chloro-3-(4-methoxyphenyl)-1-methyl-1H-pyrrolo[2,3-b]pyridine] | 56% |  |
| Cn1cc(-c2ccc(F)cc2)c2ccc(Cl)nc21 [10e, 6-Chloro-3-(4-fluorophenyl)-1-methyl-1H-pyrrolo[2,3-b]pyridine] | 38.3% |  |
| Cn1cc(-c2cc(C(F)(F)F)cc(C(F)(F)F)c2)c2ccc(Cl)nc21 [10f, 3-(3,5-Bis(trifluoromethyl)phenyl)-6-chloro-1-methyl-1H-pyrrolo[2,3-b]pyridine] | 48.3% |  |
| Cn1cc(-c2ccc3c(c2)OCO3)c2ccc(Cl)nc21 [10h, 3-(Benzo[d][1,3]dioxol-5-yl)-6-chloro-1-methyl-1H-pyrrolo[2,3-b]pyridine] | 54% |  |
| COc1ccc(-c2ccc3c(-c4ccccc4)cn(C)c3n2)cc1 [11a, 6-(4-Methoxyphenyl)-1-methyl-3-phenyl-1H-pyrrolo[2,3-b]pyridine] | 39.3% | fold increase in %ST inhibition compared to 10a (HIV-1 integrase; 10 μM dose): ~2 fold |
| Cc1ccc(-c2ccc3c(-c4ccccc4)cn(C)c3n2)cc1 [11b, 1-Methyl-3-phenyl-6-(p-tolyl)-1H-pyrrolo[2,3-b]pyridine] | 51.7% |  |
| Cn1cc(-c2ccccc2)c2ccc(-c3cc(C(F)(F)F)cc(C(F)(F)F)c3)nc21 [11c, 6-(3,5-Bis(trifluoromethyl)phenyl)-1-methyl-3-phenyl-1H-pyrrolo[2,3-b]pyridine] | 36.4% |  |
| COc1ccc(-c2ccc3c(-c4ccc(F)cc4F)cn(C)c3n2)cc1 [11d, 3-(2,4-Difluorophenyl)-6-(4-methoxyphenyl)-1-methyl-1H-pyrrolo[2,3-b]pyridine] | 72% |  |
| Cn1cc(-c2ccccc2)c2ccc(-c3ccsc3)nc21 [11e, 1-Methyl-3-phenyl-6-(thiophen-3-yl)-1H-pyrrolo[2,3-b]pyridine] | 41.6% |  |
| Cn1cc(-c2ccc3c(c2)OCO3)c2ccc(-c3ccncc3)nc21 [11f, 3-(Benzo[d][1,3]dioxol-5-yl)-1-methyl-6-(pyridin-4-yl)-1H-pyrrolo[2,3-b]pyridine] | 71% | IC50 in TZM-bl (TZM-bl cells): minimal cytotoxicity; fold increase in %ST inhibition comparing 10h and 11f (HIV-1 integrase; 10 μM dose, versus 10h): ~1.3 fold |
| COc1ccc(Cn2cc(-c3ccsc3)c3ccc(-c4ccncc4)nc32)cc1 [12a, 1-(4-Methoxybenzyl)-6-(pyridin-4-yl)-3-(thiophen-3-yl)-1H-pyrrolo[2,3-b]pyridine] | 15.9% |  |
| COc1ccc(Cn2cc(-c3ccc4c(c3)OCO4)c3ccc(-c4ccc5ccccc5c4)nc32)cc1 [12b, 3-(Benzo[d][1,3]dioxol-5-yl)-1-(4-methoxybenzyl)-6-(naphthalen-2-yl)-1H-pyrrolo[2,3-b]pyridine] | 24.1% |  |
| Cc1nnc(C(=O)NC(C)(C)c2nc(C(=O)NCc3ccc(F)cc3)c(O)c(=O)n2C)o1 [RAL, Raltegravir, reference compound] | 82% |  |
